Screens: PubChem BioAssay, The Scripps Research Institute Molecular Screening Center
An excerpt weighted towards active compounds, which were near 2.3% of everything screened.
ADAM10 inh: human ADAM10 inhibitors, primary screen, biochemical, QFRET, HTS | Disintegrin and metalloproteinase domain-containing protein 10 (Homo sapiens), O14672 | inhibition, % at 7 µM | 370,000 tested, 0.62% active | recombinant ADAM10, EDANS/DABCYL FRET peptide cleavage, 3 h | AID 720582, 2013;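 active = inhibition above a per-campaign cutoff equal to the mean of compounds falling between control-based bounds plus 3 SD, cut at about 20% in these data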
PLC-gamma1 inh: PLC-gamma1 enzyme inhibitors, primary screen, biochemical, fluorescence, purified enzyme; fluorogenic substrate; 370,000 tested, 0.84% active; inhibition, % at 12.2 µM; 1-phosphatidylinositol 4,5-bisphosphate phosphodiesterase gamma-1 (Homo sapiens), P19174
Tb MetRS inh: T. brucei MetRS inhibitors, primary screen, biochemical, luminescence | methionyl-tRNA synthetase (Trypanosoma brucei brucei) | 360,000 tested, 0.4% active | purified T. brucei MetRS, ATP depletion, Kinase-Glo luminescence | inhibition, % at 11.9 µM;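 active = inhibition above a per-plate cutoff of the control wells' mean inhibition plus 3 SD, cut at about 5.5% in these data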
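technique = Kinase-Glo luminescence, ATP depletion format | system = purified MetRS (methionyl-tRNA synthetase) enzyme from Trypanosoma brucei | timing = 15 min preincubation, 2 h reaction, all 25 °C | evaluation = percent inhibition versus plate control medians | dosing = single dose, 11.9 µM final nominal, 0.9% final DMSO | also added = substrates ATP, L-methionine and bulk Escherichia coli tRNA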
ADAM17 inh: ADAM17 inhibitors, primary screen, biochemical, QFRET | Disintegrin and metalloproteinase domain-containing protein 17 (Homo sapiens), P78536 | recombinant ADAM17, EDANS/DABCYL FRET peptide cleavage | inhibition, % at 6.95 µM | 370,000 tested, 0.83% active | AID 720648, 2013;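 active = inhibition above the mean of compounds lying between control limits plus 3 SD, set per campaign, cut at about 8.5% in these data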
Target sequence (P78536 215-824 limits assumed): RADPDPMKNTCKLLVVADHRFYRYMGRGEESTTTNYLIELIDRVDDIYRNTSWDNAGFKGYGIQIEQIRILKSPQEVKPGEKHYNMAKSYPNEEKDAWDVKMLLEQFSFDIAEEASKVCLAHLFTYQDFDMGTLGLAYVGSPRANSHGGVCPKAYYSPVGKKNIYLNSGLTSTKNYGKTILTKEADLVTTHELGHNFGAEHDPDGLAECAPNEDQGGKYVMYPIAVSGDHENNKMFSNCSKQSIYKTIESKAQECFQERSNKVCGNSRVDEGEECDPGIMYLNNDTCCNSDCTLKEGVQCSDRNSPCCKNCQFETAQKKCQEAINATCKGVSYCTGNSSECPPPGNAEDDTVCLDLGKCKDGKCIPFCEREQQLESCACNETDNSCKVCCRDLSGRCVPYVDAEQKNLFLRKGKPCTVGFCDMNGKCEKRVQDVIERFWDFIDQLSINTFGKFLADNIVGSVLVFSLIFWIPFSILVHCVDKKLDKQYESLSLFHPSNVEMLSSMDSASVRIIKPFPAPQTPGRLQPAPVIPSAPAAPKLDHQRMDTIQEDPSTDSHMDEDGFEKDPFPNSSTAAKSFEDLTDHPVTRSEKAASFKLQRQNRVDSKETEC
PLCb3 inh: human PLC-beta3 inhibitors, primary screen, biochemical, fluorescence; 1-phosphatidylinositol 4,5-bisphosphate phosphodiesterase beta-3 (Homo sapiens), Q01970; inhibition, % at 12.2 µM; Purified PLC-beta3, fluorogenic substrate; 370,000 tested, 0.18% active; in the data active = inhibition above about 11%
PLCgamma1 ctr: PLC-gamma1 enzyme inhibitors, counter-screen for PLC-beta3 inhibitor project, biochemical, fluorescence; 3,300 tested, 3.1% active; purified PLC-gamma1, fluorogenic substrate; shares compounds with PLC-gamma1 inh; inhibition, % at 12.3 µM
PLCbeta3 conf: PLC-beta3 inhibitor confirmation, biochemical, fluorescence, purified enzyme; inhibition, % at 12.3 µM; shares compounds with PLC-gamma1 inh; 3,300 tested, 1% active; fluorogenic substrate fluorescence; in the data active = inhibition above about 11%
Each line names hits and unclear results; the compound was inactive in the other large screens (follow-up assays come after a bar, where shown). Cut-off read from the data, not from the text of the source, unless noted: active = inhibition above about 9.5%; inactive = the rest.

COc1cc2c(c(OC)c1OC)-c1ccc(OC)c(=O)cc1C(NC(C)=O)CC2 (stereo unspecified)	PLC-gamma1 inh 10.2 | PLCgamma1 ctr inactive | PLCbeta3 conf inactive
O=C(c1ccco1)N1CCC(c2nc3c(nnn3Cc3ccccc3Cl)c(=O)[nH]2)CC1	none
C/C(CC(=O)NC1CCCCC1)=N\NC(=O)c1ccccc1C	none
COc1ccc(-c2cc(C(=O)NN=Cc3ccccc3F)[nH]n2)cc1	none (no result: Tb MetRS inh)
Cc1cc2oc(C(=O)Nc3nonc3C)c(C)c2cc1Cl	PLC-gamma1 inh 13 | PLCgamma1 ctr inactive | PLCbeta3 conf inactive
COc1ccccc1NC(=O)c1ccccc1S(=O)(=O)c1ccc([N+](=O)[O-])cc1	PLC-gamma1 inh 9.8 | PLCgamma1 ctr inactive | PLCbeta3 conf inactive
O=S(=O)(Nc1ccccc1)N1CCCCC1	PLC-gamma1 inh 10.9, PLCb3 inh 13.1 | PLCgamma1 ctr inactive | PLCbeta3 conf inactive
CCOC(=O)c1c(C)nc2c(c1-c1cc(OC)c(OC)c(OC)c1)C(=O)c1ccccc1-2	PLC-gamma1 inh 12 | PLCgamma1 ctr inactive | PLCbeta3 conf inactive
O=C(NCCc1cccs1)Nc1nnc([C@H]2C[C@H](O)[C@@H](CO)O2)s1	PLC-gamma1 inh 11 | PLCgamma1 ctr inactive | PLCbeta3 conf inactive
Cc1cc(C(=O)N2CCCC(C(=O)c3cccc4ccccc34)C2)nc(C)n1 (stereo unspecified)	PLC-gamma1 inh 10 | PLCgamma1 ctr inactive | PLCbeta3 conf inactive
Cc1onc(-c2ccccc2Cl)c1C(=O)OCC(=O)N1CCC(C)CC1	none
CC(C)NC(=O)Nc1ccc2c(c1)C(=O)N([C@H](C)CO)C[C@H](C)[C@@H](CN(C)C(=O)Nc1ccccc1)O2	none
O=C(CN(c1ccccc1Cl)S(=O)(=O)c1ccccc1)NC1CC2CCC1C2 (stereo unspecified)	PLCb3 inh 14 | PLCgamma1 ctr inactive | PLCbeta3 conf inactive
CC(=O)OCCCN1c2ccccc2Nc2nnc(-c3ccccc3)cc21	PLCb3 inh 14 | PLCgamma1 ctr inactive | PLCbeta3 conf inactive
N#Cc1ccc(CSc2ccccn2)c(Cl)c1	none
Cc1ccc(O)c(-c2cc(C(=O)Nc3cccnc3)[nH]n2)c1	PLC-gamma1 inh 11 | PLCgamma1 ctr inactive | PLCbeta3 conf inactive
O=S(=O)(O)c1cc(Cl)cc(N=Nc2ccc(O)cc2O)c1O	PLC-gamma1 inh 13 | PLCgamma1 ctr inactive | PLCbeta3 conf inactive
CC12CCC(=O)N1C(C(=O)Nc1cccc(S(=O)(=O)N3CCCCCC3)c1)CS2 (stereo unspecified)	PLC-gamma1 inh 10.3 | PLCgamma1 ctr inactive | PLCbeta3 conf inactive
CCc1ccc(OCCOCC(O)CN(CCO)CCO)cc1 (stereo unspecified)	PLCb3 inh 11 | PLCgamma1 ctr inactive | PLCbeta3 conf inactive
CCOc1ccccc1NC(=O)c1cccc(NC2=NC3CS(=O)(=O)CC3S2)c1 (stereo unspecified)	PLC-gamma1 inh 13 | PLCgamma1 ctr inactive | PLCbeta3 conf inactive
CCN(CC)S(=O)(=O)c1cc(C(=O)Nc2cc(C)[nH]n2)ccc1Cl	none (no result: ADAM10 inh, PLC-gamma1 inh, ADAM17 inh, PLCb3 inh)
CN1C(=O)SC(Nc2ccccc2)C1=O (stereo unspecified)	PLC-gamma1 inh 9.5 | PLCgamma1 ctr inactive | PLCbeta3 conf inactive
CCCC[C@@H]1Cc2[nH][nH]c(=O)c2[C@H](c2ccc(C(C)C)cc2)O1	none
Cc1ccc(S(=O)(=O)CCc2nnc(NC(=O)C3CCCO3)s2)cc1 (stereo unspecified)	PLC-gamma1 inh 9.6 | PLCgamma1 ctr inactive | PLCbeta3 conf inactive
O=C(Nc1ccc([N+](=O)[O-])cc1)c1ccccc1F	none
C=C1CC2C=C(NC(C)=O)CC(C1)C2 (stereo unspecified)	PLC-gamma1 inh 11.7 | PLCgamma1 ctr inactive | PLCbeta3 conf inactive
S=C(NCCc1ccccc1)NC1CC2CCC(C1)N2Cc1ccccc1 (stereo unspecified)	none
COc1cc(NS(=O)(=O)c2ccc(NC(=O)NC3CCCCC3)cc2)nc(OC)n1	PLC-gamma1 inh 10 | PLCgamma1 ctr inactive | PLCbeta3 conf inactive
C/C(=N\NC(=O)c1nnn(-c2nonc2N)c1CSc1ccc(C)cc1)c1cccs1	PLC-gamma1 inh 10.1 | PLCgamma1 ctr inactive | PLCbeta3 conf inactive
COc1ccc(C2C(C(=O)NCCCN3CCOCC3)c3ccccc3C(=O)N2c2ccc(OC)cc2)cc1 (stereo unspecified)	PLCb3 inh 11 | PLCgamma1 ctr inactive | PLCbeta3 conf inactive
O=[N+]([O-])c1cccnc1SCc1ccccc1	PLC-gamma1 inh 15 | PLCgamma1 ctr inactive | PLCbeta3 conf inactive
CCCCCOc1ccc(Br)cc1CSC(=N)N	none
Cc1ccc(Cl)cc1N1CCN(Cc2nnnn2C2CCCCC2)CC1	none
CC(C)C[C@@H](CN1CCC[C@H]1CN1C(=O)C(=O)NC[C@@H]1Cc1ccc(O)cc1)N1C[C@H](Cc2ccccc2)N(CC2CCCCC2)C(=O)C1=O	PLC-gamma1 inh 10 | PLCgamma1 ctr inactive | PLCbeta3 conf inactive
COc1ccc(Cn2c(=S)[nH]c3ccsc3c2=O)cc1	none
CCOC(=O)N1CCN(Cc2nc3cc(NC(=O)C(C)C)ccc3n2CC)CC1	none
CC(CCC(=O)O)C1CCC2C3CC(O)C4CC(O)CC[C@]4(C)C3CCC12C (stereo partly specified)	none
CCOC(=O)c1ccc(NC(=O)c2nc[nH]c2C(=O)NC2CCN(C(=O)OC(C)(C)C)CC2)cc1	PLC-gamma1 inh 11 | PLCgamma1 ctr inactive | PLCbeta3 conf inactive
Cc1ccc(OCc2nc(C#N)c(NCCCn3ccnc3)o2)cc1	none
CC(C)(C)c1ccc(OCCC(=O)OCC(=O)NC2CCCCC2)cc1	none
C[C@@H]1CN([C@H](C)CO)C(=O)c2cc(Br)cnc2O[C@H]1CN(C)C	none
Cc1cc(C)cc(N(CC(=O)NCc2ccco2)C(=O)CCC(=O)Nc2ccccn2)c1	PLC-gamma1 inh 10.9 | PLCgamma1 ctr inactive | PLCbeta3 conf inactive
C/C(=N\Nc1nc2ccccc2[nH]1)c1ccc2c(c1)OCCO2	none
NC(c1csc(Nc2ncccn2)n1)c1ccccc1Cl (stereo unspecified)	PLC-gamma1 inh 12 | PLCgamma1 ctr inactive | PLCbeta3 conf inactive
COc1ccc(Cc2noc(CN3CCN(Cc4csc(C)n4)CC3)n2)cc1OC	none
COC(=O)C1CCN(C2CN(Cc3cn(Cc4ccc(C(F)(F)F)cc4)nn3)S(=O)(=O)C2)CC1 (stereo unspecified)	none (no result: Tb MetRS inh)
CC(Nc1ccc(Br)cc1)C(=O)N/N=C/c1ccccc1OCc1ccccc1 (stereo unspecified)	none
CC(=O)Nc1ccc(-c2csc(Nc3ncccn3)n2)cc1	PLC-gamma1 inh 9.9 | PLCgamma1 ctr inactive | PLCbeta3 conf inactive
COCCn1ccc2c(OCC(=O)Nc3cccc(NC(C)=O)c3)cccc2c1=O	none
